Data as given in publication PMC10872764 (Journal of controlled release : official journal of the …, 2023).
Each block holds one molecule with its values, some of them ahead of it.

Columns and labels:
[1] = cited from earlier work
ACE2 [2] = biological target: T1, ACE2 (Homo sapiens, UniProt Q9BYF1); assay: Activity of recombinant ACE2 with Zn chelation by DTPA; format: biochemical; details: 25 μg/mL H4 (200 ng/mL elsewhere in the source), 25 mM DTPA, 37 °C
Procedure, shortened: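 Human recombinant ACE2 was incubated at 37 °C with or without test compound (25 μg/mL in methods; 200 ng/mL in legend). Free Zn was depleted with 25 mM DTPA. Activity was read by fluorogenic Mca-YVADAPK(Dnp)-OH cleavage (ex 330/em 405 nm) in MES/NaCl/ZnCl2/Brij-35 buffer, pH 6.5. Each dot is one treatment well; one-way ANOVA.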
Target sequence in this assay (Q9BYF1 18-805): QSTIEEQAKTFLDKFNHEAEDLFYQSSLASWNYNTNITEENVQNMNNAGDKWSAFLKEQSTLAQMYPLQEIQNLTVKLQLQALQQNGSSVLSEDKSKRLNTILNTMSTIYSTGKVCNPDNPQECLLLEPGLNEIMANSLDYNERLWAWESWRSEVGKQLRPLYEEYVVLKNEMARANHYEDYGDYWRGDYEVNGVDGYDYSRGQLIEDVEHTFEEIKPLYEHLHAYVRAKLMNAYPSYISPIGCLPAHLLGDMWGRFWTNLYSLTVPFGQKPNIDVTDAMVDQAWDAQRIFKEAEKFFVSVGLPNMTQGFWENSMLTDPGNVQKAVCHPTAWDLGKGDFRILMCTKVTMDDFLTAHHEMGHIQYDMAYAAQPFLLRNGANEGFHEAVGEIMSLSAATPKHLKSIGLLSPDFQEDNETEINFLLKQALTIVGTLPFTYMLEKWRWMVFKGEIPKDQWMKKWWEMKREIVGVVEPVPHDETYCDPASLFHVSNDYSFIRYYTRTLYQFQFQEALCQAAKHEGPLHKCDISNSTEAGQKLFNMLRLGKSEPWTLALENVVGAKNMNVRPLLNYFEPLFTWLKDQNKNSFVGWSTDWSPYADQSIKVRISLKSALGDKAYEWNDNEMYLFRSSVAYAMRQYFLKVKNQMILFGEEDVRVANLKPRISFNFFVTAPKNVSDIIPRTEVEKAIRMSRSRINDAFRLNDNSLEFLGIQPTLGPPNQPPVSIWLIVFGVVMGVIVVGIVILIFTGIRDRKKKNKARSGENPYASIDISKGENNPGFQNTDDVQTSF

Water solubility = format: physicochemical
ACE2 [3] = biological target: T1, ACE2; assay: ACE2 activity in culture medium of Calu-3 cells; format: cell-based
Target sequence in this assay (Q9BYF1 18-708 limits assumed): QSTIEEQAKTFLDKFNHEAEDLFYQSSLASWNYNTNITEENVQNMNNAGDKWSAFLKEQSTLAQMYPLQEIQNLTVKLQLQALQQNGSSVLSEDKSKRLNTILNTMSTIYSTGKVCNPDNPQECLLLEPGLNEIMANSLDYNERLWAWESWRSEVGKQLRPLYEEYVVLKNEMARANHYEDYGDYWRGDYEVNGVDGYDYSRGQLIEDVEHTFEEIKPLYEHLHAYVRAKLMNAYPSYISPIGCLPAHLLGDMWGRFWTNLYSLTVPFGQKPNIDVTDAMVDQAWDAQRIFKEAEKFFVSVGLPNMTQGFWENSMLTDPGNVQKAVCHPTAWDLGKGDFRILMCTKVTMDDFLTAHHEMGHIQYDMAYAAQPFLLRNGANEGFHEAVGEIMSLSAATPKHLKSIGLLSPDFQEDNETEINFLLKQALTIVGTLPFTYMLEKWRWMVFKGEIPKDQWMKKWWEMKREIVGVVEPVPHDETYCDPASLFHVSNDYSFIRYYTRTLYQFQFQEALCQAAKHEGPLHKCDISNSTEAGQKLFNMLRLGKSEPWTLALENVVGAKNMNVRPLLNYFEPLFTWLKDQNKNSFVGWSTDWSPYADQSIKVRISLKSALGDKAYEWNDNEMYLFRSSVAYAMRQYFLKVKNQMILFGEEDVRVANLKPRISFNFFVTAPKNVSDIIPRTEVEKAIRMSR

ACE2 gene expression = assay: ACE2 mRNA in Calu-3 cells by quantitative real-time PCR; format: cell-based, human; details: 25 μg/mL H4, varying durations
[4] = tested on: P. aeruginosa induced bacterial pneumonia; assay: P. aeruginosa induced bacterial pneumonia model, wild-type mice; format: in vivo, mouse; details: wild-type mice infected with P. aeruginosa; treatment 18 h after inoculation
Procedure, shortened: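 In wild-type C57BL/6 mice, P. aeruginosa was instilled intratracheally via tracheal intubation. Test compound (10 mg/kg) was given by nasal instillation 18 h after inoculation, and lungs were collected 30 h later (48 h post-infection). Lung sections were H&E-stained; n = 5 per group; one-way ANOVA with multiple comparisons.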

[5] = tested on: P. aeruginosa induced bacterial pneumonia; assay: P. aeruginosa induced bacterial pneumonia model, global ACE2 knockout; format: in vivo, mouse; details: Ace2-/- mice infected with P. aeruginosa, H4 treatment, n = 3
Procedure, shortened: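 Ace2−/− mice were given P. aeruginosa by intratracheal instillation via tracheal intubation, with test compound 18 h after inoculation and samples taken 30 h later; n = 3 per group. Endpoints: body weight at sacrifice, lung H&E, lung IFNγ, MPO immunofluorescence, and BAL flow cytometry (Fc block 20 min at 4 °C, viability dye, CD45+CD11b+Ly6G+ live cells).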

mouse lungs = assay: In vivo cytotoxicity; details: mice, 2.5 mg/mL, 30 μl/mouse, nasal inhalation
Procedure, shortened: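 Wild-type C57/Bl6 mice received 30 μl of a 2.5 mg/ml solution of self-assembled prodrug, or saline, by nasal inhalation. Lungs were collected 48 h later per methods (18 h per results). Tissue went to histopathology, apoptotic cell counts, immunofluorescence, and ELISA/qRT-PCR for proinflammatory cytokines. At least three mice per group; experiments repeated twice.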

Molecule: CC(=O)NCC(=O)O.CC(=O)NCC(=O)O.N=C(N)c1ccc(N=NNc2ccc(C(=N)N)cc2)cc1 [DIZE, diminazene aceturate]
toxicity [1]: high toxicity

ACE2 activity of recombinant ACE2 (ACE2 [2]): substantially diminishes ACE2 activity
Molecule: O=C(O)CN(CCN(CC(=O)O)CC(=O)O)CCN(CC(=O)O)CC(=O)O [DTPA, diethylenetriaminepentaacetic acid]

dissolution in water (Water solubility; water, 25 °C, no method or source printed): 0.5 mg/mL
plateau of ACE2 activity enhancement (ACE2 [3]): around 50 μg/mL
concentration range in which ACE2 activity is notably augmented (ACE2 [3]; 0–500 μg/ml, 18 h, 37 °C, culture medium): 5 to 50 µg/mL
mid-effective concentration for enhancing ACE2 activity (ACE2 [3]; dose-dependent): 10 to 30 µg/mL
Molecule: C[C@]12CC[C@@H]3c4ccc(O)cc4CC[C@H]3[C@@H]1C[C@@H](O)[C@@H]2O [H4]
ACE2 activity of recombinant ACE2 (ACE2 [2]): restore the ACE2 activity that had been inhibited by DTPA
ACE2 mRNA levels (ACE2 gene expression): did not induce ACE2 gene expression
lung histopathology (H&E) [4]: alleviated histopathology
body weight recovery [5]: no discernible effects
lung histopathology (H&E) [5]: no discernible effects
neutrophil infiltration into the lungs (BAL flow cytometry, MPO staining) [5]: did not diminish neutrophil infiltration
production of MIP-2 [5]: nor did it decrease the production of MIP-2
proinflammatory cytokine IFNγ in lung tissue [5]: no discernible effects

Molecule: Cc1ccc(S(=O)(=O)Oc2ccc3oc4c(CO)ccc(NCCN(C)C)c4c(=O)c3c2)cc1 [XNT, xanthenone]
toxicity [1]: high toxicity

Molecule: H4-Succinic Acid-Val-Val-Glu-Glu-NH2 [H4 prodrug]
solubility in water compared with H4 (Water solubility; photographs of aqueous solutions at 1 mg/mL (Fig. 4B)): improved solubility in water
lung histopathology (H&E) [4]: enhanced histology
toxicity in the lungs (mouse lungs): non-detectable toxicity
pro-inflammatory cytokine levels in lung tissues (mouse lungs; ELISA and qRT-PCR): no surge in pro-inflammatory cytokine levels
